Measurements taken from ChEMBL document CHEMBL3286242, “Design, synthesis and biological evaluation of arylcinnamide hybrid derivatives as novel anticancer agents” (Eur J Med Chem, 2014).
The source made the active and inactive calls. The rule behind the calls is not given here.

Experiments:
[1] = Selectivity ratio of IC50 for human resting PBMC to IC50 for human Jurkat cells; format: ADME, cell-based; conditions: resting PBMC versus Jurkat cells, read-out: Ratio IC50
[2] = target: Tubulin (Homo sapiens) (UniProt P68371+Q9H4B7+P0DPH7+P68366+Q13509+Q71U36+P04350+Q3ZCM7+P07437+P68363+Q9BQE3+Q6PEY2+Q13885+Q9BVA1+Q9BUF5); assay: Inhibition of tubulin polymerization in human HeLa cells assessed as microtubule disruption at 2.5 to 5 uM after 24 hrs by immunofluorescence microscopy relative to untreated control; format: cell-based
Method in brief: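 HeLa cells exposed 24 h to 2.5 or 5.0 μM versus untreated; fixed in cold 4% formaldehyde 15 min, stained with anti-β-tubulin monoclonal (1:1000) and Alexa secondary (1:2000), DAPI counterstain; imaged by confocal microscopy at 20×.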

[3] = test system: HeLa; assay: Induction of apoptosis in human HeLa cells assessed as increase in Bak protein expression at 1 to 2.5 uM after 24 to 48 hrs by Western blotting analysis; format: functional, cell-based
[4] = test system: PBMC; assay: Cytotoxicity against human PHA-stimulated PBMC assessed as growth inhibition after 72 hrs by MTT assay; format: functional, cell-based
[5] = test system: HeLa; assay: Induction of apoptosis in human HeLa cells assessed as caspase activation at 2.5 uM after 48 hrs in presence of pan-caspase inhibitor z-VAD.fmk; format: functional, cell-based
Method in brief: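 HeLa cells given 2.5 μM compound for 48 h with or without 100 μM z-VAD.fmk pan-caspase inhibitor; viability measured; means ± SEM of three independent experiments, Student's t-test.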

[6] = test system: HeLa; assay: Induction of apoptosis in human HeLa cells assessed as reduction in Mcl-1 protein expression at 2.5 uM after 48 hrs by Western blotting analysis; format: functional, cell-based
Method in brief: (§1)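 HeLa cells treated at indicated concentrations and times; washed in cold PBS, lysed 30 min at 0 °C, cleared at 15 000 × g; 20 μg protein resolved on 7.5–15% gradient SDS-PAGE, blotted to PVDF, primary antibodies 2 h room temperature, peroxidase secondary 60 min, ECL detection; β-actin reprobe for loading.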

[7] = test system: PBMC; assay: Cytotoxicity against human resting PBMC assessed as growth inhibition after 72 hrs by MTT assay; format: cell-based
Method in brief: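 Healthy-donor PBMC from Lymphoprep gradient, rested overnight in RPMI-1640/10% FBS; non-adherent cells at 5 × 10^5 cells/mL without PHA, treated 72 h with varying concentrations; viability by MTT; IC50 mean ± SEM, three separate experiments.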

[8] = test system: HeLa; assay: Induction of apoptosis in human HeLa cells assessed as reduction in Bcl-2 protein expression at 1 to 2.5 uM by Western blotting analysis; format: functional, cell-based; conditions: TDE = time-dependent effect; method in brief: as §1
[9] = test system: HeLa; assay: Induction of apoptosis in human HeLa cells assessed as caspase-3 activation after 24 to 48 hrs by Western blotting analysis; format: functional, cell-based; method in brief: as §1
[10] = test system: CCRF-CEM; assay: Resistance ratio of IC50 for human CEM/VBL100 cells to IC50 for human CEM cells; format: functional
Method in brief: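 Ratio of IC50 in resistant line to IC50 in parental line (CEMVbl-100/CEM; LoVoDoxo/LoVo), each IC50 from 72 h MTT dose–response curves, ≥3 independent experiments.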

[11] = test system: HeLa; assay: Cell cycle arrest in human HeLa cells assessed as reduction in S phase after 24 hrs by propidium iodide staining-based flow cytometry; format: functional
Method in brief: (§2)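 HeLa cells in exponential growth (2.5 × 10^5) treated 24 h at various concentrations; ethanol-fixed (70%, ice-cold), lysed with RNase A/0.1% Triton X-100, PI-stained; DNA content by flow cytometry, phase percentages from DNA histograms.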

[12] = Cytotoxicity against human CEM/VBL100 cells assessed as growth inhibition after 72 hrs by MTT assay; format: functional, cell-based; conditions: CEM/VBL100, 72 h
[13] = test system: HeLa; assay: Induction of apoptosis in human HeLa cells assessed as reduction in Bcl-2 protein expression at 1 to 2.5 uM after 48 hrs by Western blotting analysis; format: functional, cell-based; method in brief: as §1
[14] = test system: HeLa; assay: Induction of apoptosis in human HeLa cells assessed as caspase-9 activation at 1 to 2.5 uM after 24 to 48 hrs by Western blotting analysis; format: functional, cell-based; method in brief: as §1
[15] = test system: LoVo; assay: Cytotoxicity against human LoVo cells assessed as growth inhibition after 72 hrs by MTT assay; format: functional, cell-based
[16] = test system: HeLa; assay: Induction of apoptosis in human HeLa cells assessed as cell viability at 2.5 uM after 48 hrs by MTT assay in presence of dithiothreitol; format: functional, cell-based
Method in brief: (§3)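 HeLa cells exposed to 2.5 μM compound for 48 h with scavengers (NAC 100 μM, GSH 1 mM or DTT 1 mM, among others); viability by MTT; means ± SEM of four independent experiments, Student's t-test.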

[17] = test system: HeLa; assay: Induction of apoptosis in human HeLa cells assessed as caspase-8 activation at 1 to 2.5 uM after 24 to 48 hrs by Western blotting analysis; format: functional, cell-based; method in brief: as §1
[18] = test system: HeLa; assay: Induction of apoptosis in human HeLa cells assessed as mitochondrial depolarization at 1 to 5 uM after 12 hrs by JC-1 staining-based flow cytometry; format: functional, cell-based
[19] = test system: HeLa; assay: Induction of intracellular ROS generation in human HeLa cells at 1 to 5 uM after 1 to 6 hrs by hydroethidine staining-based flow cytometry; format: functional, cell-based
Method in brief: (§4)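 HeLa cells treated at various concentrations and times; ROS followed by flow cytometry with H2DCFDA or hydroethidine (HE, mainly superoxide).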

[20] = Selectivity ratio of IC50 for human resting PBMC to IC50 for human CEM cells; format: ADME, cell-based, CCRF-CEM; conditions: resting PBMC versus CEM cells, read-out: Ratio IC50
[21] = test system: HeLa; assay: Induction of apoptosis in human HeLa cells assessed as PARP cleavage after 24 to 48 hrs by Western blotting analysis; format: functional, cell-based; method in brief: as §1
[22] = test system: Jurkat; assay: Cytotoxicity against human Jurkat cells assessed as growth inhibition after 72 hrs by MTT assay; format: functional, cell-based
[23] = test system: HeLa; assay: Induction of apoptosis in human HeLa cells assessed as increase in Bax protein expression at 1 to 2.5 uM after 24 to 48 hrs by Western blotting analysis; format: functional, cell-based
[24] = test system: HeLa; assay: Induction of apoptosis in human HeLa cells assessed as PARP cleavage at 1 to 2.5 uM by Western blotting analysis; format: functional, cell-based; conditions: TDE = time-dependent effect; method in brief: as §1
[25] = test system: HeLa; assay: Cell cycle arrest in human HeLa cells assessed as accumulation at G2/M phase after 24 hrs by propidium iodide staining-based flow cytometry; format: functional; method in brief: as §2
[26] = test system: HeLa; assay: Induction of apoptosis in human HeLa cells assessed as cell viability at 2.5 uM after 48 hrs by MTT assay in presence of N-acetylcysteine; format: functional, cell-based; method in brief: as §3
[27] = test system: HeLa; assay: Induction of apoptosis in human HeLa cells assessed as GSH depletion at 1 to 2.5 uM after 24 hrs by CMFDA staining-based flow cytometry in presence of N-acetylcysteine; format: functional, cell-based
Method in brief: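 HeLa cells treated 24 h with compound, alone or with 100 μM NAC; harvested and loaded with 5 μM CMFDA, 30 min at 37 °C; intracellular GSH read as CMFDA fluorescence by flow cytometry; means ± SEM.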

[28] = test system: HeLa; assay: Induction of intracellular ROS generation in human HeLa cells after 1 to 6 hrs by H2DCFDA staining-based flow cytometry; format: functional, cell-based; method in brief: as §4
[29] = Cytotoxicity against human LoVo/DX cells assessed as growth inhibition after 72 hrs by MTT assay; format: functional, cell-based

SMILES: C=C(Br)C(=O)Nc1ccc(/C=C/C(=O)Nc2cc(OC)c(OC)c(OC)c2)cc1
- selectivity ratio [1]: 10
- inhibition [2]: inactive
- Activity [3]: inactive
- IC50 [4]: 240 nM
- Activity [5]: inactive
- Activity [6]: Active
- IC50 [7]: 3500 nM
- Activity [8]: tde
- Activity [9]: Dose-dependent effect
- Ratio IC50 [10]: 0.6
- Activity [11]: Active
- IC50 [12]: 15 nM
- Activity [13]: Active
- Activity [14]: inactive
- IC50 [15]: 2100 nM
- Activity [16]: inactive
- Activity [17]: Active
- Activity [18]: Active
- Activity [19]: inactive
- selectivity ratio [20]: 10
- Activity [21]: Dose-dependent effect
- IC50 [22]: 410 nM
- Activity [23]: inactive
- Activity [24]: tde
- Activity [25]: Dose-dependent effect
- Activity [26]: inactive
- Activity [27]: inactive
- Activity [28]: Dose-dependent effect
- IC50 [29]: 1370 nM
